{"source": "ChEMBL document CHEMBL4270565", "about": "“Design, synthesis and antimicrobial evaluation of propylene-tethered ciprofloxacin-isatin hybrids” (Eur J Med Chem, 2018)", "data": [{"tested_on": "Pseudomonas aeruginosa", "test": "Antibacterial activity against Pseudomonas aeruginosa ATCC 27853 after 18 to 24 hrs by two-fold serial dilution method", "type": "functional", "conditions": "not given", "outline": "(§1)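 Agar two-fold dilution MIC. Compounds were dissolved in 0.1 N NaOH and water, then serially diluted in melted Mueller-Hinton agar, with top concentrations starting at 128. Plates were inoculated at about 10 cfu and incubated at 35 °C for 18–24 h. MIC was taken as the lowest concentration giving 90% inhibition of growth.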", "units": {"MIC90": "µg/mL"}, "values": [{"smiles": "CCO/N=C1\\C(=O)N(CCCN2CCN(c3cc4c(cc3F)c(=O)c(C(=O)OCCCN3C(=O)/C(=N/OCC)c5ccccc53)cn4C3CC3)CC2)c2ccccc21", "MIC90": 64}]}, {"tested_on": "not listed separately", "test": "Cytotoxicity against African green monkey Vero cells assessed as reduction in cell viability after 72 hrs by MTT assay", "type": "cell-based", "conditions": "chlorocebus sabaeus", "outline": "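VERO cells were kept in MEM with Earle's salts and 10% FBS at 37 °C, 5% CO2. They were seeded in 96-well plates and allowed to recover for 24 h. Cells were then exposed to compounds in DMSO over a series from 1000 down to 4 for 72 h. Viability was read by MTT, and CC50 was calculated by Bliss analysis.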", "units": {"CC50 at 72 h": "µg/mL"}, "values": [{"smiles": "CCO/N=C1\\C(=O)N(CCCN2CCN(c3cc4c(cc3F)c(=O)c(C(=O)OCCCN3C(=O)/C(=N/OCC)c5ccccc53)cn4C3CC3)CC2)c2ccccc21", "CC50 at 72 h": 32}]}, {"tested_on": "Enterococcus faecium", "test": "Antibacterial activity against Enterococcus faecium 13-7 after 18 to 24 hrs by two-fold serial dilution method", "type": "functional", "conditions": "not given", "outline": "as §1", "units": {"MIC90": "µg/mL"}, "values": [{"smiles": "CCO/N=C1\\C(=O)N(CCCN2CCN(c3cc4c(cc3F)c(=O)c(C(=O)OCCCN3C(=O)/C(=N/OCC)c5ccccc53)cn4C3CC3)CC2)c2ccccc21", "MIC90": "> 128"}]}, {"tested_on": "Enterococcus faecium", "test": "Antibacterial activity against Enterococcus faecium ATCC 700221 after 18 to 24 hrs by two-fold serial dilution method", "type": "functional", "conditions": "not given", "outline": "as §1", "units": {"MIC90": "µg/mL"}, "values": [{"smiles": "CCO/N=C1\\C(=O)N(CCCN2CCN(c3cc4c(cc3F)c(=O)c(C(=O)OCCCN3C(=O)/C(=N/OCC)c5ccccc53)cn4C3CC3)CC2)c2ccccc21", "MIC90": "> 128"}]}, {"tested_on": "Escherichia coli", "test": "Antibacterial activity against extended-spectrum beta-lactamase harboring Escherichia coli ATCC 35218 after 18 to 24 hrs by two-fold serial dilution method", "type": "functional", "conditions": "not given", "outline": "(§2)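 Agar two-fold serial dilution in Mueller-Hinton agar. Strains came from the Chinese Center for Disease Control and Prevention. Compounds were dissolved in 0.1 N NaOH and water, then diluted in melted agar to final levels stepping down from 128. Plates were inoculated with bacterial cfu and incubated at 35 C for 18–24 h. MIC is the lowest concentration giving 90% growth inhibition.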", "units": {"MIC90": "µg/mL"}, "values": [{"smiles": "CCO/N=C1\\C(=O)N(CCCN2CCN(c3cc4c(cc3F)c(=O)c(C(=O)OCCCN3C(=O)/C(=N/OCC)c5ccccc53)cn4C3CC3)CC2)c2ccccc21", "MIC90": 32}]}, {"tested_on": "Klebsiella pneumoniae", "test": "Antibacterial activity against extended-spectrum beta-lactamase deficient Klebsiella pneumoniae 15-2 after 18 to 24 hrs by two-fold serial dilution method", "type": "functional", "conditions": "not given", "outline": "as §1", "units": {"MIC90": "µg/mL"}, "values": [{"smiles": "CCO/N=C1\\C(=O)N(CCCN2CCN(c3cc4c(cc3F)c(=O)c(C(=O)OCCCN3C(=O)/C(=N/OCC)c5ccccc53)cn4C3CC3)CC2)c2ccccc21", "MIC90": 64}]}, {"tested_on": "Staphylococcus epidermidis", "test": "Antibacterial activity against methicillin-sensitive Staphylococcus epidermidis ATCC 12228 after 18 to 24 hrs by two-fold serial dilution method", "type": "functional", "conditions": "not given", "outline": "as §1", "units": {"MIC90": "µg/mL"}, "values": [{"smiles": "CCO/N=C1\\C(=O)N(CCCN2CCN(c3cc4c(cc3F)c(=O)c(C(=O)OCCCN3C(=O)/C(=N/OCC)c5ccccc53)cn4C3CC3)CC2)c2ccccc21", "MIC90": 64}]}, {"tested_on": "Stenotrophomonas maltophilia", "test": "Antibacterial activity against Stenotrophomonas maltophilia ATCC 13636 after 18 to 24 hrs by two-fold serial dilution method", "type": "functional", "conditions": "not given", "outline": "as §1", "units": {"MIC90": "µg/mL"}, "values": [{"smiles": "CCO/N=C1\\C(=O)N(CCCN2CCN(c3cc4c(cc3F)c(=O)c(C(=O)OCCCN3C(=O)/C(=N/OCC)c5ccccc53)cn4C3CC3)CC2)c2ccccc21", "MIC90": "> 128"}]}, {"tested_on": "Staphylococcus epidermidis", "test": "Antibacterial activity against methicillin-resistant Staphylococcus epidermidis 13-3 after 18 to 24 hrs by two-fold serial dilution method", "type": "functional", "conditions": "not given", "outline": "as §2", "units": {"MIC90": "µg/mL"}, "values": [{"smiles": "CCO/N=C1\\C(=O)N(CCCN2CCN(c3cc4c(cc3F)c(=O)c(C(=O)OCCCN3C(=O)/C(=N/OCC)c5ccccc53)cn4C3CC3)CC2)c2ccccc21", "MIC90": 128}]}, {"tested_on": "Enterococcus faecalis", "test": "Antibacterial activity against Enterococcus faecalis ATCC 29212 after 18 to 24 hrs by two-fold serial dilution method", "type": "functional", "conditions": "not given", "outline": "as §1", "units": {"MIC90": "µg/mL"}, "values": [{"smiles": "CCO/N=C1\\C(=O)N(CCCN2CCN(c3cc4c(cc3F)c(=O)c(C(=O)OCCCN3C(=O)/C(=N/OCC)c5ccccc53)cn4C3CC3)CC2)c2ccccc21", "MIC90": 64}]}, {"tested_on": "Klebsiella pneumoniae", "test": "Antibacterial activity against extended-spectrum beta-lactamase harboring Klebsiella pneumoniae ATCC 700603 after 18 to 24 hrs by two-fold serial dilution method", "type": "functional", "conditions": "not given", "outline": "as §2", "units": {"MIC90": "µg/mL"}, "values": [{"smiles": "CCO/N=C1\\C(=O)N(CCCN2CCN(c3cc4c(cc3F)c(=O)c(C(=O)OCCCN3C(=O)/C(=N/OCC)c5ccccc53)cn4C3CC3)CC2)c2ccccc21", "MIC90": 64}]}, {"tested_on": "Morganella morganii", "test": "Antibacterial activity against Morganella morganii ATCC 25830 after 18 to 24 hrs by two-fold serial dilution method", "type": "functional", "conditions": "not given", "outline": "as §1", "units": {"MIC90": "µg/mL"}, "values": [{"smiles": "CCO/N=C1\\C(=O)N(CCCN2CCN(c3cc4c(cc3F)c(=O)c(C(=O)OCCCN3C(=O)/C(=N/OCC)c5ccccc53)cn4C3CC3)CC2)c2ccccc21", "MIC90": 64}]}, {"tested_on": "Klebsiella aerogenes", "test": "Antibacterial activity against Enterobacter aerogenes ATCC 13048 after 18 to 24 hrs by two-fold serial dilution method", "type": "functional", "conditions": "not given", "outline": "as §1", "units": {"MIC90": "µg/mL"}, "values": [{"smiles": "CCO/N=C1\\C(=O)N(CCCN2CCN(c3cc4c(cc3F)c(=O)c(C(=O)OCCCN3C(=O)/C(=N/OCC)c5ccccc53)cn4C3CC3)CC2)c2ccccc21", "MIC90": 64}]}, {"tested_on": "Mycobacterium tuberculosis", "test": "Antimycobacterial activity against Mycobacterium tuberculosis H37Rv after 7 days", "type": "functional", "conditions": "168 h", "outline": "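Rapid direct susceptibility test in 48-well plates. Two-fold dilutions of compound from DMSO stocks were mixed with an equal volume of bacterial suspension. Medium-only wells served as growth controls and water-only wells as no-growth controls. Plates were sealed and held at 37 C in a humid box, and controls were checked at 3 days. MIC (90% growth inhibition) was read visually by high-magnification observation of the cells and re-read at 7 days.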", "units": {"MIC90": "µg/mL"}, "values": [{"smiles": "CCO/N=C1\\C(=O)N(CCCN2CCN(c3cc4c(cc3F)c(=O)c(C(=O)OCCCN3C(=O)/C(=N/OCC)c5ccccc53)cn4C3CC3)CC2)c2ccccc21", "MIC90": 25}]}, {"tested_on": "Enterobacter cloacae", "test": "Antibacterial activity against Enterobacter cloacae ATCC 43560 after 18 to 24 hrs by two-fold serial dilution method", "type": "functional", "conditions": "not given", "units": {"MIC90": "µg/mL"}, "values": [{"smiles": "CCO/N=C1\\C(=O)N(CCCN2CCN(c3cc4c(cc3F)c(=O)c(C(=O)OCCCN3C(=O)/C(=N/OCC)c5ccccc53)cn4C3CC3)CC2)c2ccccc21", "MIC90": 64}]}, {"tested_on": "Proteus mirabilis", "test": "Antibacterial activity against Proteus mirabilis 13-1 after 18 to 24 hrs by two-fold serial dilution method", "type": "functional", "conditions": "not given", "outline": "as §1", "units": {"MIC90": "µg/mL"}, "values": [{"smiles": "CCO/N=C1\\C(=O)N(CCCN2CCN(c3cc4c(cc3F)c(=O)c(C(=O)OCCCN3C(=O)/C(=N/OCC)c5ccccc53)cn4C3CC3)CC2)c2ccccc21", "MIC90": 64}]}, {"tested_on": "Proteus vulgaris", "test": "Antibacterial activity against Proteus vulgaris ATCC 29905 after 18 to 24 hrs by two-fold serial dilution method", "type": "functional", "conditions": "not given", "outline": "as §1", "units": {"MIC90": "µg/mL"}, "values": [{"smiles": "CCO/N=C1\\C(=O)N(CCCN2CCN(c3cc4c(cc3F)c(=O)c(C(=O)OCCCN3C(=O)/C(=N/OCC)c5ccccc53)cn4C3CC3)CC2)c2ccccc21", "MIC90": 128}]}, {"tested_on": "Citrobacter freundii", "test": "Antibacterial activity against extended-spectrum beta-lactamase harboring Citrobacter freundii ATCC 43864 after 18 to 24 hrs by two-fold serial dilution method", "type": "functional", "conditions": "not given", "outline": "as §2", "units": {"MIC90": "µg/mL"}, "values": [{"smiles": "CCO/N=C1\\C(=O)N(CCCN2CCN(c3cc4c(cc3F)c(=O)c(C(=O)OCCCN3C(=O)/C(=N/OCC)c5ccccc53)cn4C3CC3)CC2)c2ccccc21", "MIC90": 128}]}, {"tested_on": "Enterococcus faecalis", "test": "Antibacterial activity against Enterococcus faecalis ATCC 51299 after 18 to 24 hrs by two-fold serial dilution method", "type": "functional", "conditions": "not given", "outline": "as §1", "units": {"MIC90": "µg/mL"}, "values": [{"smiles": "CCO/N=C1\\C(=O)N(CCCN2CCN(c3cc4c(cc3F)c(=O)c(C(=O)OCCCN3C(=O)/C(=N/OCC)c5ccccc53)cn4C3CC3)CC2)c2ccccc21", "MIC90": "> 128"}]}, {"tested_on": "Staphylococcus aureus", "test": "Antibacterial activity against methicillin-sensitive Staphylococcus aureus ATCC 29213 after 18 to 24 hrs by two-fold serial dilution method", "type": "functional", "conditions": "not given", "outline": "as §2", "units": {"MIC90": "µg/mL"}, "values": [{"smiles": "CCO/N=C1\\C(=O)N(CCCN2CCN(c3cc4c(cc3F)c(=O)c(C(=O)OCCCN3C(=O)/C(=N/OCC)c5ccccc53)cn4C3CC3)CC2)c2ccccc21", "MIC90": 128}]}, {"tested_on": "Staphylococcus aureus", "test": "Antibacterial activity against methicillin-resistant Staphylococcus aureus ATCC 33591 after 18 to 24 hrs by two-fold serial dilution method", "type": "functional", "conditions": "not given", "outline": "as §2", "units": {"MIC90": "µg/mL"}, "values": [{"smiles": "CCO/N=C1\\C(=O)N(CCCN2CCN(c3cc4c(cc3F)c(=O)c(C(=O)OCCCN3C(=O)/C(=N/OCC)c5ccccc53)cn4C3CC3)CC2)c2ccccc21", "MIC90": "> 128"}]}, {"tested_on": "Providencia rettgeri", "test": "Antibacterial activity against Providencia rettgeri ATCC 31052 after 18 to 24 hrs by two-fold serial dilution method", "type": "functional", "conditions": "not given", "outline": "as §1", "units": {"MIC90": "µg/mL"}, "values": [{"smiles": "CCO/N=C1\\C(=O)N(CCCN2CCN(c3cc4c(cc3F)c(=O)c(C(=O)OCCCN3C(=O)/C(=N/OCC)c5ccccc53)cn4C3CC3)CC2)c2ccccc21", "MIC90": 128}]}, {"tested_on": "Acinetobacter calcoaceticus", "test": "Antibacterial activity against Acinetobacter calcoaceticus ATCC 19606 after 18 to 24 hrs by two-fold serial dilution method", "type": "functional", "conditions": "not given", "outline": "as §1", "units": {"MIC90": "µg/mL"}, "values": [{"smiles": "CCO/N=C1\\C(=O)N(CCCN2CCN(c3cc4c(cc3F)c(=O)c(C(=O)OCCCN3C(=O)/C(=N/OCC)c5ccccc53)cn4C3CC3)CC2)c2ccccc21", "MIC90": "> 128"}]}, {"tested_on": "Escherichia coli", "test": "Antibacterial activity against extended-spectrum beta-lactamase deficient Escherichia coli ATCC 25922 after 18 to 24 hrs by two-fold serial dilution method", "type": "functional", "conditions": "not given", "outline": "as §1", "units": {"MIC90": "µg/mL"}, "values": [{"smiles": "CCO/N=C1\\C(=O)N(CCCN2CCN(c3cc4c(cc3F)c(=O)c(C(=O)OCCCN3C(=O)/C(=N/OCC)c5ccccc53)cn4C3CC3)CC2)c2ccccc21", "MIC90": 8}]}, {"tested_on": "Serratia marcescens", "test": "Antibacterial activity against Serratia marcescens ATCC 21074 after 18 to 24 hrs by two-fold serial dilution method", "type": "functional", "conditions": "not given", "outline": "as §1", "units": {"MIC90": "µg/mL"}, "values": [{"smiles": "CCO/N=C1\\C(=O)N(CCCN2CCN(c3cc4c(cc3F)c(=O)c(C(=O)OCCCN3C(=O)/C(=N/OCC)c5ccccc53)cn4C3CC3)CC2)c2ccccc21", "MIC90": "> 128"}]}]}
